Data on eleven compounds can be found in PubChem BioAssay.

Molecules are shown by their SMILES. Active and inactive are the calls of the source.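 Rule for the calls, unless noted: active = inhibition at or above 50% at 10 µM; inactive = inhibition below 50%.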

Assay [1] in a line: inhibitors of TNFa-induced NFkB p65 translocation, primary screen, imaging, HUVEC, MLSMR starter and 10KST1 sets (AID 438;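 active = inhibition above 20% together with a positive visual image hit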;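 note: compound added about 3h40 before a 20 min TNFalpha stimulation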;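 for inhibition: signal is the nuclear over cytoplasmic p65 intensity ratio per well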). Particulars: HUVEC TNFa-induced p65 nuclear translocation; cell count: measured here: nuclei count (cytotoxicity indicator), at 2.08 µM; inhibition: at 2 µM, stronger effect = higher value, 0% TNFa-plus-vehicle, 100% no-TNFa wells.
Assay [2] can be described thus: inhibitors of mutant huntingtin aggregation, primary screen, imaging, exon1htt(103Q)mCFP cells, high-content imaging (AID 483;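 active = visual image review flags a hit and inhibition of aggregation exceeds 20%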;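 note: compound exposure lasted 3 days before fixation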;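 for nuclei count: percent of the per-plate median nuclei count of sample wells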). As to conditions: exon1htt(103Q)mCFP cell line, aggregate imaging, at 2 µM; inhibition of aggregation: stronger effect = higher value; nuclei count: measured here: cell count, toxicity.
A short description of assay [3]: inhibitors of E-selectin induction by TNFa, primary screen, imaging, HUVEC, immunofluorescence, MLSMR starter and 10KST1 sets (AID 487;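 active = visually confirmed hit in the image check and inhibition above 20%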;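 for inhibition: signal is fraction of cell area covered by stained E-selectin grains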;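 for nuclei count: 100% = median nuclei count of all wells on the same plate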). As to conditions: HUVEC TNFalpha-induced E-selectin immunofluorescence imaging, at 2 µM; inhibition: stronger effect = higher value; nuclei count: measured here: cell number, toxicity.
Assay [4] addresses Voltage-gated potassium channel subunit beta-2 (Rattus norvegicus) (UniProt P62483). Put plainly: KvBeta enzyme negative modulators, primary screen, biochemical, NADPH fluorescence (AID 622;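 active = fluorescence slope higher than the sample average by over 3 SD, cut at about -0.22 in these data, passing the limit was not always enough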;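 note: slope of raw intensity against log time taken from 70 to 1610 s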). Particulars: recombinant KvBeta, 4-cyanobenzaldehyde reduction, at 10 µM, stronger effect = higher value.
The target is the same in assay [5]. Put plainly: KvBeta positive modulators, primary screen, biochemical, NADPH fluorescence (AID 623;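 active = NADPH fluorescence slope more negative than the mean of all samples by about 3 SD, 99.7% confidence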;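 note: fluorescence intensity change per second fitted from 20 to 320 s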). As to conditions: Recombinant KvBeta, NADPH fluorescence decrease slope, 10 min; at 10 µM; stronger effect = lower value.
In assay [6] the target is Alpha-2C adrenergic receptor (Homo sapiens) (UniProt P18825). Put plainly: modulators of alpha2C/GIRK thallium flux, primary screen, cell-based, HEK293 alpha2C/GIRK1/2 (AID 624;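 active = fluorescence slope after compound addition differing from the mean of all screened samples at 99.7% confidence, in either direction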;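 note: slope of fluorescence ratio to pre-addition baseline per second over 15 to 24 s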). Particulars: thallium flux BTC fluorescence, at 10 µM, actives lie on both sides.
Sequence of Alpha-2C adrenergic receptor (Homo sapiens) (P18825 whole entry, looked up): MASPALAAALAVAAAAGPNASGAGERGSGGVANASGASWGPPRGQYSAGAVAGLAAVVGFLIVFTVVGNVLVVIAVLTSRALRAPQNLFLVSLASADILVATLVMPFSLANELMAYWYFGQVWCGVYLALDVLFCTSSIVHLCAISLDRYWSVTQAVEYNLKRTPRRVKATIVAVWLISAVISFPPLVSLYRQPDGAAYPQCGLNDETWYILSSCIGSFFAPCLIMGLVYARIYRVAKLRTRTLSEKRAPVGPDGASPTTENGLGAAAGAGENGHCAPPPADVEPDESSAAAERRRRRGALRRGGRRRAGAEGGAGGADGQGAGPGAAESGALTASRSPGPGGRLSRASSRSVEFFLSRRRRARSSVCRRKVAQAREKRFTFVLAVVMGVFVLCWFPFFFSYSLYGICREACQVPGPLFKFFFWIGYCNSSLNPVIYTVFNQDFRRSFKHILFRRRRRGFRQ
A short description of assay [7]: inhibitors of larval lipid processing in zebrafish, primary screen, whole organism, PED6 fluorescence, gall bladder and intestine (AID 686;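 active = a full or partial loss of lipid-probe fluorescence in the fish gall bladder, intestine or both, judged by eye; inactive = no fluorescence loss, or compound toxic to the fish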;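 note: larvae 5 to 7 days old with five fish per well; signal comes from phospholipase A2 cleavage of quenched PED6 carried via bile; overnight exposure to compound and PED6 before scoring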). As to conditions: Zebrafish larvae PED6 lipid processing, fluorescence scoring; screened at 20 µM (by protocol). In outline: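 Test system – live zebrafish larvae aged 5-7 days, whole organism · Buffer or medium – E3 fish medium · Reagent – quenched phospholipase substrate PED6, 100 nM final, ingested by larvae · Doses – 20 µM single dose · Incubation – overnight compound and PED6 incubation · Technique – visual fluorescence microscopy scoring of gall bladder, gut · Read-out basis – visual per-well fluorescence inhibition score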

A short description of assay [8]: inhibitors of Sendai virus-induced IRF3 signaling, primary screen, TLR/RLR signaling modifier project, cell-based, Sendai virus stimulus, luciferase, 10K MLSCN set (AID 602276).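 Note: firefly luciferase from ISG56 promoter only with Renilla not read in this screen; 0% = Sendai virus plus DMSO and 100% = medium plus DMSO without virus.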 Particulars: HEK293 RL24 IRF3 luciferase reporter, at 10 µM, stronger effect = higher value. A general note: A reporter such as luciferase makes a cellular process visible.
A short description of assay [9]: inhibitors of poly I:C-induced TLR3 signaling, primary screen, cell-based, poly I:C stimulus, luciferase, 10K MLSCN set (AID 602277;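 active = inhibition of the reporter signal at or above 50%; inactive = inhibition below 50%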). As to conditions: HEK293-TLR3 RL24 IRF3 luciferase reporter, at 10 µM, stronger effect = higher value.

Sequence of Voltage-gated potassium channel subunit beta-2 (Rattus norvegicus) (P62483 whole entry, looked up): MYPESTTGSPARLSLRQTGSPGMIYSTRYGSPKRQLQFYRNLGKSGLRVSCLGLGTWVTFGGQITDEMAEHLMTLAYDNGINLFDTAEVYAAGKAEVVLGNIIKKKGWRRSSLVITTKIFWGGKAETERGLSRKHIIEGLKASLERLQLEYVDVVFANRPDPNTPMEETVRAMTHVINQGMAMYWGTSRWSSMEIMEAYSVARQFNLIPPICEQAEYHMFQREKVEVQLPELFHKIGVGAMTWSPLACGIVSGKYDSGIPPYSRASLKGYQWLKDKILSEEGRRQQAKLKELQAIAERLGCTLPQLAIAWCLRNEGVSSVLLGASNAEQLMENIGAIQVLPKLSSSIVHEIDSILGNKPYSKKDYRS

A word on the inhibition: it is the drop in the measured response relative to a control, in per cent. Regarding `O=C(CSCc1n[nH]c(=O)[nH]1)NCCOc1cccc(Oc2ccccc2)c1`, in [1], the cell count is 615. Moreover, the inhibition is -13% (inactive) in assay [1], -16.1% (inactive) in assay [3], -14.2% (inactive) in assay [8] and 2.61% (inactive) in assay [9]. Besides, the inhibition of aggregation in assay [2] was 8.5% (inactive). Moreover, the nuclei count in [2] was 77.7%; in assay [3], 105%. Besides, in [4], the fluorescence slope was -0.417 (inactive). The NADPH fluorescence slope in [5] is -6.7e-05 (inactive). Moreover, the slope in [6] was 0.00545 (inactive). Besides, the result in [7] was inactive.
`Cc1cc(C)nc(N2CCC(C(=O)Nc3ccc(Oc4ccccc4)cc3)CC2)n1`: the cell count in assay [1] worked out at 706. Also, the inhibition in assay [1] was -15% (inactive); in [3] it was -54.3% (inactive); in assay [8] it was 13% (inactive); in [9], 11% (inactive). In addition, the inhibition of aggregation in assay [2] was -11% (inactive). In addition, the values for the nuclei count in [2] and in assay [3] were 122% and 116%, respectively. Also, the fluorescence slope in assay [4] is -0.432 (inactive). The NADPH fluorescence slope in assay [5] was -5.6e-05 (inactive). In addition, the slope in assay [6] is 0.00595 (inactive). For the same compound, in assay [7], the compound was called inactive.
Take `CCOC(=O)C1=C(c2ccccc2)N2CCS(=O)(=O)N=C2S1`: the cell count in assay [1] amounted to 531. For the same compound, the inhibition in [1] is 0.5% (inactive); in [3] it was -98.9% (inactive); in [8] it was 16.1% (inactive); in [9], 20.5% (inactive). In addition, in assay [2], the inhibition of aggregation is -5.8% (inactive). The values for the nuclei count in [2] and in [3] were 105% and 108%, respectively. Besides, the fluorescence slope in assay [4] is -0.271 (inactive). In addition, the NADPH fluorescence slope in assay [5] was -1e-05 (inactive). The slope in assay [6] was 0.0047 (inactive). The outcome in assay [7] was inactive.
In the case of `Cc1ccc(S(=O)(=O)N2CCN(c3nc(C)nc4sc(C)c(C)c34)CC2)cc1`, the cell count in assay [1] amounted to 345. The inhibition was 10.5% (inactive) in [1], -191% (inactive) in [3], 5.42% (inactive) in [8] and 4.33% (inactive) in assay [9]. Besides, the inhibition of aggregation in assay [2] is -6.6% (inactive). Further, the nuclei count is 110% in assay [2] and 108% in [3]. Besides, the fluorescence slope in [4] was -0.387 (inactive). In [5], the NADPH fluorescence slope is -5.6e-05 (inactive). In addition, the slope in assay [6] is 0.0062 (inactive). The call in assay [7] was inactive.
As for `O=C(Nc1cc(C(F)(F)F)ccc1N1CCCC1)c1ccc2c(c1)OCO2`, in assay [1], the cell count is 215. Further, the inhibition in [1] is 6.7% (inactive); in assay [3], -54.9% (inactive); in assay [8], 13% (inactive); in assay [9] it was 24.5% (inactive). The inhibition of aggregation in [2] was 16.7% (inactive). Moreover, the nuclei count stood at 84.5% in assay [2] and 103% in assay [3]. Further, in assay [4], the fluorescence slope is -0.461 (inactive). In addition, the NADPH fluorescence slope in [5] was -2e-05 (inactive). Also, the slope in assay [6] was 0.00354 (inactive). Further, the outcome in assay [7] was inactive.
For the compound `O=C(CCCSc1nc2ccccc2s1)NC1=NCCS1`, in assay [1], the cell count amounted to 333. Besides, the inhibition in assay [1] is -7.4% (inactive); in assay [3], -3.2% (inactive); in [8], 36% (inactive); in [9] it was 60.9% (active). Also, in [2], the inhibition of aggregation is 10.8% (inactive). Besides, the nuclei count in [2] and in [3] was 102% in each case. Further, the fluorescence slope in assay [4] was -0.409 (inactive). The NADPH fluorescence slope in assay [5] was -1.5e-05 (inactive). Moreover, the slope in assay [6] is 0.00541 (inactive). In addition, the compound was classed as inactive in [7].
Turning to `CCOC(=O)/C=C1\SCC(=O)N1Cc1nnc(-c2ccccc2Br)o1`, the cell count in assay [1] turned out to be 505. The inhibition in [1] is 0.5% (inactive); in [3], -51.5% (inactive); in assay [8], 12.8% (inactive); in [9], 10.1% (inactive). Besides, in assay [2], the inhibition of aggregation was -7.7% (inactive). Also, the nuclei count in assay [2] was found to be 98.7%; in assay [3], 123%. For the same compound, the fluorescence slope in [4] is -0.452 (inactive). Also, the NADPH fluorescence slope in [5] is -5.3e-05 (inactive). The slope in [6] was 0.00466 (inactive). The compound was classed as inactive in assay [7].
On to `CC1(C)CC(=O)C(C=NC(CCC(N)=O)C(=O)O)=C(O)C1` (configuration not stated), for which the cell count in assay [1] is 520. The inhibition is -22.3% (inactive) in assay [1], 54.4% (active) in [3], 13.3% (inactive) in assay [8] and 13.8% (inactive) in assay [9]. Moreover, the inhibition of aggregation in [2] is -15.6% (inactive). The results for the nuclei count in assay [2] and in [3] were 113% and 93.1%, respectively. Further, the fluorescence slope in assay [4] is -0.382 (inactive). Besides, the NADPH fluorescence slope in assay [5] was -1e-05 (inactive). For the same compound, in [6], the slope was 0.00504 (inactive). For the same compound, the call in assay [7] was inactive.
For the compound `Cn1c(C(=O)NCc2cccnc2)cc2sccc21`, in [1], the cell count stood at 560. Further, the inhibition in assay [1] is -4.9% (inactive); in assay [3], -25% (inactive); in assay [8], -11.9% (inactive); in assay [9], -21.5% (inactive). The inhibition of aggregation in assay [2] was 1.2% (inactive). For the same compound, the nuclei count in [2] worked out at 104%; in assay [3], 110%. Moreover, in assay [4], the fluorescence slope was -0.436 (inactive). In addition, the NADPH fluorescence slope in assay [5] was 3.4e-05 (inactive). In addition, in assay [6], the slope was 0.00497 (inactive). The outcome in assay [7] was inactive.
Consider `COCc1nnc(SCC(=O)NC(C)c2ccccc2)n1-c1ccccc1` (configuration not stated), for which the cell count in assay [1] was 308. The inhibition was -1.1% (inactive) in [1], -18.5% (inactive) in assay [3], 14.7% (inactive) in assay [8] and 14.9% (inactive) in [9]. Besides, the inhibition of aggregation in assay [2] was 5.8% (inactive). Further, the nuclei count in [2] was 94.3%; in [3] it was 101%. For the same compound, in assay [4], the fluorescence slope was -0.434 (inactive). Besides, the NADPH fluorescence slope in assay [5] was -3.6e-05 (inactive). The slope in assay [6] was 0.00455 (inactive). The outcome in [7] was inactive.
As for `O=C(c1cnc2sccn2c1=O)N1CCc2ccccc2C1`, in assay [1], the cell count was found to be 438. Further, the inhibition was -3% (inactive) in [1], -376% (inactive) in [3], -4.13% (inactive) in assay [8] and 99% (active) in [9]. Also, in assay [2], the inhibition of aggregation was 4.4% (inactive). Moreover, the results for the nuclei count in [2] and in [3] were 86.1% and 102%, respectively. In [4], the fluorescence slope was -0.398 (inactive). Besides, the NADPH fluorescence slope in assay [5] was -5.3e-05 (inactive). In addition, in assay [6], the slope is 0.00452 (inactive). Also, in assay [7], the call was inactive.
